# Source: PMC3059335 (Investigational New Drugs, 2010)
# Legend:
# [1] = system: patients with solid tumors; test: toxicity monitoring of continuous infusion cilengitide; format: in vivo
# [2] = pharmacokinetics of continuous infusion cilengitide; format: in vivo, human
# Summary of the method: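 Test compound given as fixed-dose continuous IV infusion (1–40 mg/hr) via venous access port, diluted in 0.9% NaCl or 5% dextrose; bag changed weekly. Heparinised blood (10 mL) taken day 1 pre-dose and 2 h post-start, then weekly for 4 weeks before and 2 h after bag change. Plasma frozen at −80°C, run in duplicate by HPLC-MS/MS. Steady-state concentration, Vss and clearance reported as mean and SD; Vd assumes 4-h half-life.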
# [3] = human, cited from earlier work
# [4] = system: patients with solid tumors; test: tumor response, radiographic tumor assessment every 8 weeks; format: in vivo, human
# Summary of the method: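 Patients received continuous IV infusion at fixed dose levels of 1, 2, 4, 8, 12, 18, 27 or 40 mg/hr, with the infusion bag replaced weekly; 4-week cycles without a break. Tumors assessed every 8 weeks (every two cycles). Patients with DLT continued at the next lower dose if toxicities had resolved to grade ≤1 and disease had not progressed.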
# [5] = system: αvβ3 and αvβ5-mediated cell adhesion; conditions: read-out: IC50, inhibition of αvβ3 and αvβ5-mediated cell adhesion; cited from earlier work
# [6] = system: patients with advanced solid tumours; conditions: phase I testing of doses up to 2400 mg/m^2 twice weekly; cited from earlier work
smiles,measurement,setting,value
CC(C)[C@H]1C(=O)N[C@@H](CCCNC(=N)N)C(=O)NCC(=O)N[C@@H](CC(=O)O)C(=O)N[C@H](Cc2ccccc2)C(=O)N1C [cilengitide],maximum tolerated dose (MTD),"[1]; continuous infusion, doses up to 40 mg/hr",not reached
same,treatment-related hypertension,[1]; in vivo,did not occur in any patients
same,maximum feasible dose,"[1]; in vivo, iv",40 mg/h
same,"cilengitide clearance, range calculated in our study","[2]; continuous infusion 1-40 mg/hr, range across dose levels",55 – 88 mL/min/m^2
same,accumulation of cilengitide in the plasma over time,"[2]; continuous infusion, weekly sampling in cycle 1",no evidence of accumulation
same,clearance,[3]; in vivo,34-66 mL/min/m^2
same,plasma half-life,[3]; in vivo,3 to 5 h
same,"metabolism, drug accumulation, or enterohepatic circulation",[3]; intermittent dosing,"no evidence of metabolism, drug accumulation, or enterohepatic circulation"
same,objective responses,[4]; 17 of the 35 patients assessed at the end of cycle 2,No objective responses were observed
same,relationship between dose level or steady state concentration (Css) and change in tumor size after two cycles,[4]; data not shown,no significant relationship
same,median duration of stable disease,"[4]; two patients, cycle = 4 weeks",3.5 cycles
same,IC50,[5],~1000 nM
same,maximally tolerated dose,[6],not reached
